# Reference: ChEMBL document CHEMBL3352511, “Pyrrole-3-carboxamides as potent and selective JAK2 inhibitors” (Bioorg Med Chem, 2014)
# Calls of active or inactive are those of the source. No cut-off for these calls is given here.
# Experiments:
# [1] = Antiproliferative activity against human DERL7 cells after 72 hrs by Cell Titer-Glo assay; type: functional, cell-based; conditions: DERL7, 72 h
# A2780 = assay: Antiproliferative activity against human A2780 cells after 72 hrs by Cell Titer-Glo assay; type: functional, cell-based; conditions: A2780, 72 h
# [2] = Solubility of the compound in buffer at pH7; type: physicochemical; conditions: pH 7
# [3] = Cmax in Balb nu/nu mouse at 10 mg/kg, iv; type: ADME, organism-based; design: dose 10 mg/kg, route intravenous; conditions: in vivo
# Method in brief: (§1)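 Overnight-fasted male Nu/Nu mice, single intravenous dose in 10% Tween 80 in 5% dextrose, three mice. Saphenous vein blood taken at predose, 0.083, 0.5, 1, 6 and 24 h. Plasma obtained by centrifugation at 10,000g, 3 min, 4 °C, stored at -80 °C, then analysed by LC/MS/MS.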
# [4] = AUC(infinity) in Balb nu/nu mouse at 10 mg/kg, iv; type: ADME, organism-based, Plasma; design: dose 10 mg/kg, route intravenous, time infinity; conditions: Balb nu/nu, plasma; method in brief: as §1
# [5] = Half life in Balb nu/nu mouse at 10 mg/kg, iv; type: ADME, organism-based; design: dose 10 mg/kg, route intravenous; conditions: in vivo; method in brief: as §1
# [6] = Half life in Balb nu/nu mouse at 10 mg/kg, po; type: ADME, organism-based; design: dose 10 mg/kg, route oral; conditions: in vivo
# Method in brief: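 Overnight-fasted male Nu/Nu mice, single oral dose in 0.5% methocel, three mice. Saphenous vein blood taken at predose, 0.083, 0.5, 1, 6 and 24 h. Plasma obtained by centrifugation at 10,000g, 3 min, 4 °C, stored at -80 °C, then analysed by LC/MS/MS.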
# [7] = target: Dual specificity protein kinase CLK2 (Homo sapiens) (UniProt P49760); assay: Inhibition of human CLK2 at 0.1 uM
# Method in brief: (§2)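 KINOMEscan active-site-directed competition binding panel of 442 human kinases, compound tested at 0.1 µM. Primary screen results expressed as % Ctrl, where lower values mean stronger binding.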
# [8] = target: Dual specificity tyrosine-phosphorylation-regulated kinase 1A (Homo sapiens) (UniProt Q13627); assay: Inhibition of human DYRK1A at 0.1 uM; method in brief: as §2
# SET-2 [9] = assay: Effect on total STAT5 level in human SET2 cells at 0.08 to 10 uM after 2 hrs by SDS-PAGE analysis; type: functional, cell-based
# Method in brief: (§3)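 SET-2 cells were grown in RPMI 1640 with 10% FBS at 37 °C, 5% CO₂, and exposed to compound or DMSO for 2 h at 37 °C. Cells were washed in cold PBS and lysed in RIPA buffer. Equal lysate amounts went through SDS-PAGE and nitrocellulose transfer, then 5% milk/TBST blocking and overnight 4 °C probing for total STAT3/STAT5 and phospho-STAT, with ECL detection.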
# SET-2 [10] = assay: Effect on total STAT3 level in human SET2 cells at 0.08 to 10 uM after 2 hrs by SDS-PAGE analysis; type: functional, cell-based; method in brief: as §3
# [11] = Antitumor activity against human SET2 cells xenografted in SCID mouse assessed as tumor growth inhibition at 15 mg/kg, po bid for 10 consecutive days; type: functional; conditions: SET-2, read-out: TGI
# Method in brief: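 Female SCID mice, 5–6 weeks old, given 200 Rads whole-body gamma irradiation, then inoculated s.c. with 10^7 SET-2 cells. Dosing by mouth started at 100-200 mm³ tumours; controls received vehicle (0.5% methocel). Seven animals per study.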
# SET-2 [12] = assay: Inhibition of STAT5 phosphorylation in human SET2 cells xenografted in SCID mouse assessed as tumor growth inhibition at 50 mg/kg, po as single dose measured up to 12 hrs post treatment; type: functional, organism-based; design: dose 50 mg/kg
# Method in brief: (§4)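 SET-2 s.c. xenografts in irradiated female SCID mice were given one oral dose. Tumours were collected at several post-treatment times, 3 animals per time. Tumour lysates were western blotted for P-STAT5 and P-STAT3, with GAPDH as loading control.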
# SET-2 [13] = assay: Inhibition of STAT5 phosphorylation in human SET2 cells xenografted in SCID mouse assessed as tumor growth inhibition at 30 mg/kg, po as single dose measured at 1 to 3 hrs post treatment; type: functional, organism-based; design: dose 30 mg/kg; method in brief: as §4
# SET-2 [14] = assay: Inhibition of STAT3 phosphorylation in human SET2 cells xenografted in SCID mouse assessed as tumor growth inhibition at 30 mg/kg, po as single dose measured at 1 to 3 hrs post treatment; type: functional, organism-based; design: dose 30 mg/kg; method in brief: as §4
# Dual specificity protein kinase CLK2 (Homo sapiens), sequence (P49760 whole entry, looked up): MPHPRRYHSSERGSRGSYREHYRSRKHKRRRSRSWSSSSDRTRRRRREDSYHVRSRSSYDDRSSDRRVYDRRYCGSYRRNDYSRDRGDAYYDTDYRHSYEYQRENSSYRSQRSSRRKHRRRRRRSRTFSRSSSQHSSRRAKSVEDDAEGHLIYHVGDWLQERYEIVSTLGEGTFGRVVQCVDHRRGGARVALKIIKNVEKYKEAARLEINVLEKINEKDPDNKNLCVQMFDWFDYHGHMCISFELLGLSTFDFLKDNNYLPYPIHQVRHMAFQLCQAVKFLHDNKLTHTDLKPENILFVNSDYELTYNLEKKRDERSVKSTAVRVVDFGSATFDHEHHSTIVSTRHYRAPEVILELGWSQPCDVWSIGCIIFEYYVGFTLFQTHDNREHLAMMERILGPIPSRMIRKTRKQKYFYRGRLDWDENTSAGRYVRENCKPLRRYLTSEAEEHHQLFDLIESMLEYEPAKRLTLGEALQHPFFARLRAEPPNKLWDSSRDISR
compound,measurement,setting,value
NC(=O)c1cc(-c2ccnc(N)n2)[nH]c1-c1cc(C(F)(F)F)ccc1Cl,IC50,[1],1.88 µM
same,IC50,A2780,1.47 µM
same,solubility,[2],159 µM
same,Cmax,[3],17.6 µM
same,AUC(0-inf),[4],26.4 µM·h
same,half-life,[5],1.1 h
same,half-life,[6],2.3 h
same,inhibition,[7],1%
same,inhibition,[8],1%
same,Activity,SET-2 [9],inactive
same,Activity,SET-2 [10],inactive
same,inhibition in vivo at 15 mg/kg,[11],50%
same,inhibition,SET-2 [12],Active
same,inhibition,SET-2 [13],Active
same,inhibition,SET-2 [14],Active
